Screens (PubChem)
Shown are actives, neighbours in structure and some others; about 2.7% of the full set was active somewhere.
NR1D1 modulator = modulators of human Rev-erb alpha DNA binding; Rev-erbα–FITC-DNA binding, fluorescence polarization, 90 min; 370,000 tested, 0.79% active; activity, % at 10 µM; P20393;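 active = activity above about 14%, limit read from the data; passing the limit was not always enough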;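 also: 0% = DMSO wells with 35 nM protein and 100% = DMSO wells with 750 nM protein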
MC4R barr agon = activates human MC4R beta-arrestin recruitment. P32245. U2OS MC4R beta-arrestin complementation, luminescence; percent of melanotan II response, DMSO zero. activation, % at 8.9 µM. 360,000 tested, 0.98% active;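 active = activation above a per-plate cutoff, the mean activation of sample wells on that plate plus 3 SD, cut at about 8% in these data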
Target sequence (P32245 whole entry, looked up): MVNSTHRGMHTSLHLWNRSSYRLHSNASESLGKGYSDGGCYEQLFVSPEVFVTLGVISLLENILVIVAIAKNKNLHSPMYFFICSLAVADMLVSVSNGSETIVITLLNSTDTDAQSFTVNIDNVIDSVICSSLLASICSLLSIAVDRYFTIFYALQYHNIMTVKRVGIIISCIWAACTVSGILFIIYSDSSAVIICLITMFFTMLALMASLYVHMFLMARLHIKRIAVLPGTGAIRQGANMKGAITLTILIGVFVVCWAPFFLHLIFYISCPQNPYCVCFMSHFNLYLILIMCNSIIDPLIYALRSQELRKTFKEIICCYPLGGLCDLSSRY
MC4R antagonist = blocks human MC4R cAMP signaling; P32245; MC4R-expressing cells, MTII-stimulated cAMP, LANCE TR-FRET; inhibition, % at 6.5 µM; 360,000 tested, 0.48% active; AID 540295;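 active = inhibition above its plate's cutoff, the mean of tested wells on that plate plus 3 SD, cut at about 29% in these data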;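 also: 0% = Melanotan II alone and 100% = Melanotan II plus saturating MCL0020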
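Assay system: U2OS-MC4R stable cell line; Also added: Melanotan II; Technique: Eu-cAMP/anti-cAMP TR-FRET, emission 671 nm; Times: 30-min compound, 1-h challenge, 1-h detection, room temperature.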
NR2E3 ag-1 = activates human NR2E3 receptor; Q9Y5X4; CHO-S Gal4-NCOR/VP16-NR2E3 two-hybrid, luciferase; inhibition of corepressor binding, % at 3.98 µM; 360,000 tested, 0.35% active; AID 602229;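 active = inhibition above the mean of all tested compounds plus 3 SD, cut at about 70% in these data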;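 also: 0% = DMSO with NR2E3 transfected cells and 100% = cells lacking NR2E3 construct; higher means lower luciferase signal from less NR2E3 corepressor binding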
Target sequence (Q9Y5X4 whole entry, looked up, the tested form may be a part): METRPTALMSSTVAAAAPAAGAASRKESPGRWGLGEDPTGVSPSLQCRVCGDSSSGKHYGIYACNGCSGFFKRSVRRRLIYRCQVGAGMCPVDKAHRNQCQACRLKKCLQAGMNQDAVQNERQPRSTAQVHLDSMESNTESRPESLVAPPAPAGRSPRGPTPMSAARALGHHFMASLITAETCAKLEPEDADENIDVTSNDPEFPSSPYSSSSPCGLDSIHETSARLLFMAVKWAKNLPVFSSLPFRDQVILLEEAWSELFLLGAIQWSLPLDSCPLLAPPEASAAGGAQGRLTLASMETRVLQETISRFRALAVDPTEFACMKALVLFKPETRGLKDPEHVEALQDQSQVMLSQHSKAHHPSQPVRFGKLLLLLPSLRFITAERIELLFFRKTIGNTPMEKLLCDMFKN
PG9 Ab binder = small molecules binding HIV-1 gp120 antibody PG9. TR-FRET gp120-PG9 antibody binding. inhibition, % at 6.7 µM. 360,000 tested, 0.43% active. AID 624416; in the data active = inhibition above about 8.5%
NR2E3 ag-2 = activates human photoreceptor nuclear receptor NR2E3 | Q9Y5X4 | GST-NR2E3/biotin-RetCOR TR-FRET, 1536-well | inhibition of corepressor binding, % at 4.78 µM | 320,000 tested, 0.12% active | AID 2300;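 active = percent inhibition above the cutoff of mean plus 3 SD of all tested compounds, set per screening campaign, cut at about 20% in these data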;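 also: 0% = DMSO wells and 100% = biotin wells as full block of FRET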
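System: GST-tagged NR2E3 plus biotinylated RetCOR corepressor; Buffer or medium: pH 7.5 Tris-based buffer; Probe or stimulus: RetCOR corepressor, biotinylated, 7 nM; Doses: compound at 4.8 µM, single dose; Schedule: 5 h incubation at 4 °C; Technique: time-resolved FRET; Evaluation: percent inhibition of TR-FRET ratio; Replication: one well per compound, singlicate testing.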
* marks the source's active call; other numbers are inactive results; · = no result given.

SMILES | NR1D1 modulator | MC4R barr agon | MC4R antagonist | NR2E3 ag-1 | PG9 Ab binder | NR2E3 ag-2
COc1ccc(CNC(=O)COC(=O)/C=C/c2cccc(Cl)c2)cc1 | -1.4 | 8.3* | 12.5 | -17.3 | -0.3 | ·
O=C(Nc1cccc2ccccc12)c1csc([C@@H]2O[C@H](CO)[C@@H](O)[C@H]2O)n1 | 0.7 | 0.5 | 2.0 | 14.7 | -0.8 | ·
O=C(O)CSc1ncnc2c1sc1nc(-c3ccccc3)c3c(c12)CCC3 | -2.9 | -2.5 | 7.6 | 6.5 | -0.3 | 2.6
COc1cccc(NC(=O)c2cc(-c3cccnc3)nc3c(Cl)cccc23)c1 | 4.4 | 11.8* | 4.7 | 15.2 | -3.4 | 0.0
CCc1ccc(Nc2ncnc3nc[nH]c23)cc1 | -2.5 | 1.1 | 6.8 | -74.4 | 0.6 | -0.9
Cc1cc(C)n2cc(CSc3nnnn3-c3ccccc3C)nc2n1 | 4.3 | -1.6 | 13.8 | -13.5 | 0.1 | -2.5
O=C(Nc1ccc(Oc2c(F)c(F)c(F)c(F)c2F)cc1)OC1CCN2Cc3ccccc3N=C12 (centres undefined) | · | 9.3* | 27.5 | -21.5 | · | -0.5
O=S(=O)(NCc1cn2ccsc2n1)c1ccc(Oc2ccccc2)cc1 | -8.6 | 2.5 | 9.6 | 88.5* | 1.4 | -1.5
COc1cccc(S(=O)(=O)NCc2ccc(C(=O)Nc3ccc(Cl)c(Cl)c3)cc2)c1 | -7.5 | 4.2 | 8.8 | 13.3 | -2.6 | 4.9
CC1CCCC(C)N1C(=O)COC(=O)CCC(=O)c1cccs1 (centres undefined) | -1.8 | 0.9 | 2.6 | -16.3 | 0.5 | ·
COc1ccc(C(=O)c2c(C(F)(F)F)oc3c2C(=O)c2ccccc2C3=O)cc1 | · | -0.6 | -10.8 | 92.7* | · | 0.1
CC(C)OC(=O)Nc1ccc2c(c1)N(C(=O)CCN(C)C)c1ccccc1CC2 | -2.8 | 0.6 | 0.3 | -8.4 | -0.6 | 5.8
CCOC(=O)CC(=O)CSc1nc2cc(C)ccc2cc1C | -3.0 | 1.9 | 10.1 | 6.5 | -2.4 | 2.0
COc1cccc(C(=O)O/N=C(\N)c2ccc([N+](=O)[O-])cc2)c1OC | -3.1 | 8.6* | 1.3 | -47.5 | -0.3 | -2.3
COc1ccc(C(=O)NNC2=Nc3cccc4cccc2c34)cc1 | 7.8 | 9.0* | -5.4 | -23.1 | -16.1 | -4.5
Cc1ccc(-n2ncc(Br)c(Br)c2=O)cc1 | · | 0.7 | 45.3* | 0.3 | · | ·
COc1ccccc1NC(=O)NC(=O)c1ccccc1 | -1.0 | 8.8* | 0.4 | -75.0 | -0.4 | 3.2
O=C(c1ccoc1)N1CCN(c2cc(-c3ccncc3)nc3cc(-c4cccc(Cl)c4)nn23)CC1 | 6.6 | 8.8* | 14.3 | -34.1 | 2.5 | ·
Cc1csc(SCC(=O)Nc2ccccn2)n1 | -9.4 | -0.9 | 2.7 | -31.4 | -0.5 | 5.3
O=C(CCl)N(CCCNC(=O)C(F)(F)F)c1ccc([N+](=O)[O-])cc1 | -1.6 | 12.9* | 7.7 | -2.5 | 1.2 | -0.8
COCCN1C(=O)C(CC(=O)Nc2ccccc2)SC1=Nc1ccc(OC)cc1 (centres undefined) | 1.8 | -2.0 | 4.4 | 2.2 | -2.1 | 2.3
CCOc1ccc(-n2c(=O)c3c(C)c(C(=O)N(C)C)sc3n(CC(=O)Nc3ccccc3F)c2=O)cc1 | -0.9 | 0.7 | 23.8 | -17.9 | 1.9 | -0.1
Cc1c(NC(=O)CN2C(=O)NC(C)(c3ccccc3)C2=O)c(=O)n(-c2ccccc2)n1C (centres undefined) | 0.8 | 0.0 | 29.4* | -27.7 | -3.0 | 2.5
COc1ccc2oc(C(=O)OCC(=O)Nc3ccccc3)c(C)c2c1 | -2.4 | -2.1 | -3.1 | -16.5 | -1.0 | 4.5
O=C1c2ccccc2C(=O)N1CCCCSc1nnc2ccccn12 | -0.2 | 0.2 | 1.9 | -13.3 | 0.0 | 2.4
SMILES | NR1D1 modulator | MC4R barr agon | MC4R antagonist | NR2E3 ag-1 | PG9 Ab binder | NR2E3 ag-2
CCCCCCCNC(=O)CN1C(=O)CSc2ccc(S(=O)(=O)N3CCOCC3)cc21 | 9.2 | -1.6 | 0.1 | -11.7 | -2.1 | 1.2
Cc1ccc(NC(=O)c2ccccc2O)cc1 | 0.9 | 1.0 | 8.6 | -130.6 | -0.1 | 2.0
CN(C)S(=O)(=O)c1ccc(N2CCCC2)c(C(=O)NCCc2ccc(F)cc2)c1 | 6.1 | -0.2 | 3.7 | 6.7 | -1.2 | 3.0
O=C(CSc1ccc(-c2ccc3c(c2)OCO3)nn1)Nc1nccs1 | -9.6 | 9.5* | 2.5 | 5.2 | 7.8 | -10.2
CC1(C)Cc2nc3sc4c(=O)n(CC(=O)NCc5ccccc5)cnc4c3cc2CO1 | 17.7 | -1.6 | -20.8 | -4.8 | 49.8* | 2.0
S=C(Nc1ccc(Cl)cc1)c1nc2ccccc2s1 | -1.6 | 8.6* | -2.7 | -41.1 | -1.6 | -0.1
N#Cc1ccc(-c2ccc(F)cc2)nc1Oc1ccc(F)cc1 | 21.1 | 9.3* | 10.9 | -4.3 | 0.8 | -0.1
COc1cccc(Oc2ccc(C(F)(F)F)cc2N)c1 | -2.2 | 2.2 | -6.5 | -18.5 | -0.8 | -1.3
Nc1nc(-c2ccc(Br)cc2)c(S(=O)(=O)c2ccccc2)s1 | 5.4 | 0.0 | 8.7 | -10.4 | -1.7 | -4.5
CC1=CC2=NC(=O)/C(=C\c3ccc(-c4cccc(Cl)c4)o3)C(=N)N2O1 | -30.4 | 11.6* | -10.7 | 0.4 | 4.3 | -11.1
CN(C)CCC(=O)c1ccc2c(c1)OCO2 | -10.8 | -3.5 | 33.4* | -17.7 | 1.4 | 0.6
CCCCOc1ccc(C(=O)CCN2CCCCC2)cc1 | 2.7 | -1.0 | 11.5 | 3.5 | 0.1 | 4.5
O=C(CSc1nc(-c2ccco2)cc(C(F)(F)F)n1)Nc1ccccc1C(F)(F)F | 4.6 | 9.4* | -14.1 | 17.7 | 1.9 | 0.1
Cc1ccc(-c2nc3ccccc3s2)cc1NC(=O)c1ccc2c(c1)OCO2 | 10.5 | -1.5 | 38.0* | -18.4 | 0.8 | 11.1
Cc1[nH]n(-c2ccc([N+](=O)[O-])cc2)c(=O)c1C=NCCc1c[nH]c2ccccc12 | -0.7 | 8.4* | 5.1 | -2.2 | -1.2 | 5.1
NC(=O)c1nsc(C(=O)N(c2cccc(F)c2)C(C(=O)NC2CCCC2)c2ccco2)c1N (centres undefined) | 1.1 | 8.9* | -2.0 | -1.8 | 1.3 | 7.8
Oc1c(Cl)cc(Cl)cc1C=Nc1cc(C(F)(F)F)ccc1N1CCc2ccccc2C1 | -5.8 | -0.7 | 29.3* | -155.6 | -0.3 | 0.8
Cc1cc(C(=O)CN2C(=O)c3ccccc3S2(=O)=O)c(C)n1CC1CCCO1 (centres undefined) | 10.7 | -2.5 | -1.3 | 23.2 | 2.3 | 0.9
O=C(CSc1ccc(Cl)cc1)Nc1ccc(-c2nc3ccccc3[nH]2)cc1 | -3.5 | 10.2* | 14.0 | -83.1 | 2.9 | -17.9
Cc1onc(-c2ccccc2Cl)c1C(=O)Oc1cc(N)n(S(=O)(=O)c2ccc(F)cc2)n1 | -2.2 | 0.9 | 28.8* | 9.1 | -0.3 | 1.4
O=C(OCC(O)C(O)C(O)COC(=O)c1ccccc1)c1ccccc1 (centres undefined) | 6.8 | -2.6 | 26.3 | -28.2 | -0.3 | ·
COc1ccccc1OCCOc1ccc(/C=C2/C(=N)N3OC(C)=CC3=NC2=O)cc1OC | 11.3 | 18.8* | 11.8 | -20.7 | -2.6 | 0.0
